Assays:
[1] = molecular target: T1, Metabotropic glutamate receptor 5 (Rattus norvegicus, UniProt P31424); assay: Ability to displace [3H]3-methoxy-5-(pyridin-2-ylethynyl)pyridine from binding to metabotropic glutamate receptor 5 in rat cortical membranes; format: cell membranes
[2] = molecular target: T1, Metabotropic glutamate receptor 5; assay: In vitro functional activity measured by changes in cytosolic [Ca2+] concentrations against rat metabotropic glutamate receptor 5
In short: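 A cell-based, high-throughput functional assay followed changes in cytosolic Ca2+ concentration by fluorescence detection.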

Rattus norvegicus [3] = assay: Brain penetration measured by compound levels in plasma at a dose of 3 mg/kg upon intraperitoneal after 1 hr; format: functional, organism-based; design: dose 3 mg/kg
In short: (§1)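 Sprague–Dawley rats were dosed intraperitoneally at 10 or 3 mg/kg. Drug levels (µM) in brain and plasma were measured 1 h after dosing, and brain/plasma was expressed as a percentage.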

Rattus norvegicus [4] = assay: Brain penetration measured by compound levels in brain at a dose of 3 mg/kg upon intraperitoneal after 1 hr; format: functional; in short: as §1
[5] = Half life in rat upon intravenous administration at a dose of 2 mg/kg; n = 2; format: ADME, organism-based; design: dose 2 mg/kg, route intravenous; conditions: in vivo
In short: (§2)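 Sprague–Dawley rats (n = 2 per group) were given 2 mg/kg by the intravenous route for pharmacokinetic profiling.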

Rattus norvegicus [6] = species on record: Rattus norvegicus; assay: Ratio of compound levels in brain to that of plasma level was determined; format: functional; in short: as §1
Rattus norvegicus [7] = assay: Effective dose for maximum occupancy in rat upon intraperitoneal administration measured 1 hr post administration; n = 5 - 6; format: functional
In short: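 Receptor occupancy was measured in Sprague–Dawley rats (n = 5–6 per group) 1 h after intraperitoneal dosing. ED50 is given in mg/kg ip.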

Rattus norvegicus [8] = assay: Effective dose for maximum occupancy in rat upon oral administration measured 30 min post administration; n = 6 - 7
Rattus norvegicus [9] = assay: Brain penetration measured by compound levels in plasma at a dose of 10 mg/kg upon intraperitoneal after 1 hr; format: functional, organism-based; design: dose 10 mg/kg; in short: as §1
Rattus norvegicus [10] = assay: Brain penetration measured by compound levels in brain at a dose of 10 mg/kg upon intraperitoneal after 1 hr; format: functional; in short: as §1
[11] = Volume of distribution in rat upon intravenous administration at a dose of 2 mg/kg; n = 2; format: ADME, organism-based; design: dose 2 mg/kg, route intravenous; conditions: in vivo; in short: as §2
[12] = Clearance in rat upon intravenous administration at a dose of 2 mg/kg; n = 2; format: ADME, organism-based; design: dose 2 mg/kg, route intravenous; conditions: plasma, read-out: Clp; in short: as §2
[13] = Oral bioavailability in rat (dose 10 mg/kg p.o.); format: ADME, organism-based; conditions: in vivo
In short: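 Rat pharmacokinetics compared oral dosing at 10 mg/kg (n = 3 Sprague–Dawley rats/group) with intravenous dosing at 2 mg/kg (n = 2 rats/group).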

[14] = Maximum concentration in rat upon oral administration at a dose of 10 mg/kg; n = 3; format: ADME, organism-based; design: dose 10 mg/kg, route oral; conditions: in vivo
In short: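 Sprague–Dawley rats (n = 3 per group) were given 10 mg/kg orally for pharmacokinetic profiling.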

T1 sequence (P31424 whole entry): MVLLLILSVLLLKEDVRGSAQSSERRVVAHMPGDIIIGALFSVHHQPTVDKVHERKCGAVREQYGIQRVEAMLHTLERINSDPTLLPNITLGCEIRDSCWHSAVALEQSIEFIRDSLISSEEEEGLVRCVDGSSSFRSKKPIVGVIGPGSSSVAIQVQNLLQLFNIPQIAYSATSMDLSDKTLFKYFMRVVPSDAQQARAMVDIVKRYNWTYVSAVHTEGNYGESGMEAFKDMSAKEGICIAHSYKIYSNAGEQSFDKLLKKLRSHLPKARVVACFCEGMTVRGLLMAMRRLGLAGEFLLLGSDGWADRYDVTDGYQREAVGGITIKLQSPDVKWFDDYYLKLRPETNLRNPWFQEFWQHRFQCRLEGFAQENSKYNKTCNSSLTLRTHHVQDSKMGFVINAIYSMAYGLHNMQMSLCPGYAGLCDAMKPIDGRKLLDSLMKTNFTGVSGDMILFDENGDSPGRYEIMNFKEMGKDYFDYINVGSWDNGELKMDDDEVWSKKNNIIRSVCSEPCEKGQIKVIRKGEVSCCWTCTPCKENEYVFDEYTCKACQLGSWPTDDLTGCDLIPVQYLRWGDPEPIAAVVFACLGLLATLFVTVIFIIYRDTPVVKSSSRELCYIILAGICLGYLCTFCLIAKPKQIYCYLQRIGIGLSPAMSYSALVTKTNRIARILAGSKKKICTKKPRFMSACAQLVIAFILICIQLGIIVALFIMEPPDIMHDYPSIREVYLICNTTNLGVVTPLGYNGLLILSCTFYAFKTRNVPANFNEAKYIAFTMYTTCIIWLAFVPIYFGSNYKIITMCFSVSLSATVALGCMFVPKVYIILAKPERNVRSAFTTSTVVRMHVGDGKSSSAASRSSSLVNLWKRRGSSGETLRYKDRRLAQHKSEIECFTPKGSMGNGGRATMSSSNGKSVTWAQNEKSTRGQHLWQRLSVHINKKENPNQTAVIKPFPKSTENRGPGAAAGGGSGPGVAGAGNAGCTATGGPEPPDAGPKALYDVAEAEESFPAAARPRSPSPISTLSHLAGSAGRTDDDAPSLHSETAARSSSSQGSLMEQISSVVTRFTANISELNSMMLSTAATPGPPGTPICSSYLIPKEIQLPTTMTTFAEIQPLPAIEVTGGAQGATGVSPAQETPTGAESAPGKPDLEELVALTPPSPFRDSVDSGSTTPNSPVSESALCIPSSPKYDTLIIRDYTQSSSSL

SMILES | Ki [1] [nM] | IC50 [2] [nM] | further results
N#Cc1cc(Cl)cc(-n2nnc(-c3ccccn3)n2)c1 | 26 | 7 | –
c1ccc(-c2nnn(-c3cccc(-c4cccnc4)c3)n2)nc1 | 69 | 63 | –
N#Cc1cc(F)cc(-n2nnc(-c3ncc[nH]3)n2)c1 | – | 47 | –
N#Cc1cc(Oc2cccnc2)cc(-n2nnc(-c3ccccn3)n2)c1 | 16 | 15 | –
N#Cc1cc(F)cc(-n2ccc(-c3ccccn3)c2)c1 | 5 | 3 | –
COc1cc(C#N)cc(-n2nnc(-c3ccccn3)n2)c1 | 6 | 10 | –
N#Cc1cc(OCC2CC2)cc(-n2nnc(-c3ccccn3)n2)c1 | 271 | 975 | –
N#Cc1cc(-n2nnc(-c3ccccn3)n2)ccc1Cl | > 600 | 722 | –
N#Cc1cc(F)cc(-n2nnc(-c3ccccn3)n2)c1 | – | – | Plasma levels (Rattus norvegicus [3]): 2.7 µM; Brain levels (Rattus norvegicus [4]): 2.4 µM; half-life [5]: 174 min; Brain/Plasma (Rattus norvegicus [6]): 90%; Occ ED50 (Rattus norvegicus [7]): 1.3 mg/kg; Occ ED50 (Rattus norvegicus [8]): 3.6 mg/kg
N#Cc1cccc(-n2ccc(-c3ccccn3)c2)c1 | > 600 | 190 | –
N#Cc1cc(-n2nnc(-c3ccccn3)n2)cc([N+](=O)[O-])c1 | 42 | 42 | –
N#Cc1cccc(-n2nnc(-c3ncc[nH]3)n2)c1 | – | 77 | –
N#Cc1cc(OCc2ccccc2)cc(-n2nnc(-c3ccccn3)n2)c1 | > 600 | > 1000 | –
N#Cc1ccc(Cl)c(-n2nnc(-c3ccccn3)n2)c1 | > 600 | 334 | –
Clc1cccc(-n2nnc(-c3ccccn3)n2)c1Cl | > 600 | 1270 | –
N#Cc1cc(C#N)cc(-n2nnc(-c3ccccn3)n2)c1 | 18 | 34 | –
N#Cc1cc(O)cc(-n2nnc(-c3ccccn3)n2)c1 | 318 | 562 | –
N#Cc1cccc(-n2nnc(-c3ccccn3)n2)c1 | – | 73 | Plasma levels (Rattus norvegicus [9]): 10 µM; half-life [5]: 414 min; Brain levels (Rattus norvegicus [10]): 15 µM; Vd [11]: 5 L/kg; clearance [12]: 33 mL/min/kg; Brain/Plasma (Rattus norvegicus [6]): 150%; bioavailability [13]: 100%; Occ ED50 (Rattus norvegicus [7]): 3 mg/kg; Occ ED50 (Rattus norvegicus [8]): 3 mg/kg
N#Cc1cc(N)cc(-n2nnc(-c3ccccn3)n2)c1 | 95 | 308 | –
Cc1cc(C#N)cc(-n2nnc(-c3ccccn3)n2)c1 | 7 | 6 | half-life [5]: 24 min; Cmax [14]: 800 nM; Vd [11]: 1.4 L/kg; clearance [12]: 50 mL/min/kg; bioavailability [13]: 15%
